Measurements: ChEMBL document CHEMBL4118021, “Studies of TAK1-centered polypharmacology with novel covalent TAK1 inhibitors” (Bioorg Med Chem, 2017)
Active and inactive are the calls of the source. The calls are words filed in the database; no cut-off is given here.

Tests used:
[1] = biological target: Platelet-derived growth factor receptor alpha (Homo sapiens) (UniProt P16234); assay: Inhibition of human PDGFRA (575 to 1002 residues) expressed in mammalian expression system assessed as enzyme activity at 10 uM by KINOMEScan assay relative to control; parameters: scale not given: the % may be the effect or the level left
Chain of Platelet-derived growth factor receptor alpha (Homo sapiens) (P16234 whole entry, the tested form may be a part): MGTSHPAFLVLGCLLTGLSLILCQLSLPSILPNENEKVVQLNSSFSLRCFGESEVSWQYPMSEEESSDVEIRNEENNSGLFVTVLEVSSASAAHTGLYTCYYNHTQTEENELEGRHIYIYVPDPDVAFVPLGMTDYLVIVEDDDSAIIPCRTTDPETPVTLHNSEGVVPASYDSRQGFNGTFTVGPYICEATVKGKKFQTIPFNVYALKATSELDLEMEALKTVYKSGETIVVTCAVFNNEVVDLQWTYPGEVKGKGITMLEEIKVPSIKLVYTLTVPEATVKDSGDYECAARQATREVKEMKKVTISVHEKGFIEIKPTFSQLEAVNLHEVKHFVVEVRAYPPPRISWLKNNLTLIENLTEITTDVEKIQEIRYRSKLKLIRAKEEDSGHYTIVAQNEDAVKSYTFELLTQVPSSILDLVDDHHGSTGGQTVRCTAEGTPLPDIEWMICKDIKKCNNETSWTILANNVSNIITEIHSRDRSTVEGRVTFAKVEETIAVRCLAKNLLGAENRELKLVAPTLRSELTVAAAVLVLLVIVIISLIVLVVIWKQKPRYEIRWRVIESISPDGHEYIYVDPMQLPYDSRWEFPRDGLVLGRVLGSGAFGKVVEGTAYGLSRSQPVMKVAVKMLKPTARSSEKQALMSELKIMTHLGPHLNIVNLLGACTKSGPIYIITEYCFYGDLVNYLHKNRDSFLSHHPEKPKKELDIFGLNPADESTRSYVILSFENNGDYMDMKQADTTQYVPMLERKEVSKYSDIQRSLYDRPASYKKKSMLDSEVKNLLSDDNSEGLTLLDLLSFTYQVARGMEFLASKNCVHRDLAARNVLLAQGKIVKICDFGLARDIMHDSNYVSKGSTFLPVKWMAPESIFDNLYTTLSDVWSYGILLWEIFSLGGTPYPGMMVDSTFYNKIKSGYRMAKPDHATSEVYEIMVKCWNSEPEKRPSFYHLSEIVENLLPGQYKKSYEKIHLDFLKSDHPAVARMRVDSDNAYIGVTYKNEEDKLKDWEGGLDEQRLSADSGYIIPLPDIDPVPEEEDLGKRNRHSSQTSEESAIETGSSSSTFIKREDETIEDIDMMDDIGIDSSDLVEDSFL
Method in brief: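 In vitro ATP-site competition binding assay across a panel of 456 kinases, with compound tested at 1 and 10 μM.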

[2] = biological target: Heterogeneous nuclear ribonucleoprotein H2 (Homo sapiens) (UniProt P55795); assay: Binding affinity to HNRNPH2 in human NCI-H23 cells at 1 uM by mass spectrometry based pull down assay; assay type: cell-based
Chain of Heterogeneous nuclear ribonucleoprotein H2 (Homo sapiens) (P55795 whole entry): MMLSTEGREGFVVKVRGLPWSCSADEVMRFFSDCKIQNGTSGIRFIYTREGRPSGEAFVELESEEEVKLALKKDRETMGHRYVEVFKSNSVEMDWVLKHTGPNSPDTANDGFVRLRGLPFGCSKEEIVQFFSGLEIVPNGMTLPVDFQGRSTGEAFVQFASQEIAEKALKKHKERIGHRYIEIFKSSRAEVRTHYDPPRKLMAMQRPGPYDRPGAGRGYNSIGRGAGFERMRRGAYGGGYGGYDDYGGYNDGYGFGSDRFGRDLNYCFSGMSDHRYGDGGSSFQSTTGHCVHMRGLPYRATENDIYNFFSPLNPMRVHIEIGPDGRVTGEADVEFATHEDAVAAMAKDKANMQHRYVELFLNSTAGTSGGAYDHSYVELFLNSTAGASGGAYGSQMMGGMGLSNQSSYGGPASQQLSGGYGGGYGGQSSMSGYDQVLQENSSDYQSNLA

[3] = biological target: Actin-related protein 3 (Homo sapiens) (UniProt P61158); assay: Binding affinity to ACTR3 in human NCI-H23 cells at 1 uM by mass spectrometry based pull down assay; assay type: cell-based
Method in brief: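 NCI-H23 or NCI-H358 cells were grown and lysed. Lysates were incubated overnight at 4 °C with 1 μM biotinylated covalent probe or DMSO, then pulled down on streptavidin beads. Proteins were run on polyacrylamide gels and stained with Coomassie. Bands were excised, digested and identified by mass spectrometry.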

[4] = biological target: Small ribosomal subunit protein uS7m (Homo sapiens) (UniProt Q9Y2R9); assay: Binding affinity to MRPS7 in human NCI-H23 cells at 1 uM by mass spectrometry based pull down assay; assay type: cell-based
[5] = biological target: Bifunctional glutamate/proline--tRNA ligase (Homo sapiens) (UniProt P07814); assay: Binding affinity to EPRS in human NCI-H23 cells at 1 uM by mass spectrometry based pull down assay; assay type: cell-based
[6] = biological target: T1, 80S Ribosome (Homo sapiens) (UniProt P08865+P42677+P62753+P15880+P23396+P61247+P62701+P22090+P46782+P62081+P62241+P46781+P46783+P62280+P25398+P62277+P62263+P62841+P62244+P62249+P08708+P62269+P39019+P60866+P63220+P62266+P62847+P62851+P62854+P62979+P62857+P62273+P62861+P39023+P36578+P46777+Q02878+P18124+P62424+P62917+P32969+P27635+P62906+P62913+P30050+P26373+P40429+P50914+P61313+P18621+Q07020+Q02543+P84098+P46778+P35268+P62829+P62750+P83731+P61254+P61353+P46776+P46779+P47914+P62888+P62899+P62910+P49207+P42766+P18077+Q9Y3U8+P83881+P61927+P61513+P63173+P62891+P62945+P05388+P05386); assay: Binding affinity to RPS7 in human NCI-H23 cells at 1 uM by mass spectrometry based pull down assay; assay type: cell-based
[7] = biological target: Src substrate cortactin (Homo sapiens) (UniProt Q14247); assay: Binding affinity to CTTN in human NCI-H23 cells at 1 uM by mass spectrometry based pull down assay; assay type: cell-based
[8] = biological target: Mitogen-activated protein kinase 3 (Homo sapiens) (UniProt P27361); assay: Binding affinity to MAPK3 in human NCI-H23 cells at 1 uM by mass spectrometry based pull down assay; assay type: cell-based
Chain of Mitogen-activated protein kinase 3 (Homo sapiens) (P27361 whole entry): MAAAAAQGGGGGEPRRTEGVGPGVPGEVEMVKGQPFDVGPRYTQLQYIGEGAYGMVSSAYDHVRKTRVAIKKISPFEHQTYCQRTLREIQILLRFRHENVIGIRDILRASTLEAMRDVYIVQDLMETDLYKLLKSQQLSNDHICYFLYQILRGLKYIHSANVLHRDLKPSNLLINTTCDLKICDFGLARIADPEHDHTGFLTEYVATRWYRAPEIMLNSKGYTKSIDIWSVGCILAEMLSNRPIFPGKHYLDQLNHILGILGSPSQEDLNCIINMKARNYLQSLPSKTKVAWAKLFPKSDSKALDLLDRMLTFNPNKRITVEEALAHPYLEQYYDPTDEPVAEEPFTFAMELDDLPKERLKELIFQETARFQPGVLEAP

[9] = biological target: T1, 80S Ribosome (Homo sapiens); assay: Binding affinity to RPS23 in human NCI-H358 cells at 1 uM by mass spectrometry based pull down assay; assay type: cell-based
[10] = biological target: Acidic leucine-rich nuclear phosphoprotein 32 family member A (Homo sapiens) (UniProt P39687); assay: Binding affinity to ANP32A in human NCI-H358 cells at 1 uM by mass spectrometry based pull down assay; assay type: cell-based
Chain of Acidic leucine-rich nuclear phosphoprotein 32 family member A (Homo sapiens) (P39687 whole entry): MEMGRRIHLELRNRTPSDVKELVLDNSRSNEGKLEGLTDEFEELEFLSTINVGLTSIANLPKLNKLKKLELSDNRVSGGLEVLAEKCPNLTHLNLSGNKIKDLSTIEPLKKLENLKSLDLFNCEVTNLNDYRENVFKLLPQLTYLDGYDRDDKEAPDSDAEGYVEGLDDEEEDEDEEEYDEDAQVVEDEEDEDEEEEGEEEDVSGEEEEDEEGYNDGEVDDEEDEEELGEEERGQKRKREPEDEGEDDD

[11] = biological target: Mitogen-activated protein kinase 3 (Homo sapiens) (UniProt P27361); assay: Binding affinity to MAPK3 in human NCI-H358 cells at 1 uM by mass spectrometry based pull down assay; assay type: cell-based
[12] = biological target: Myosin regulatory light chain 12B (Homo sapiens) (UniProt O14950); assay: Binding affinity to MYL12B in human NCI-H358 cells at 1 uM by mass spectrometry based pull down assay; assay type: cell-based
Chain of Myosin regulatory light chain 12B (Homo sapiens) (O14950 whole entry): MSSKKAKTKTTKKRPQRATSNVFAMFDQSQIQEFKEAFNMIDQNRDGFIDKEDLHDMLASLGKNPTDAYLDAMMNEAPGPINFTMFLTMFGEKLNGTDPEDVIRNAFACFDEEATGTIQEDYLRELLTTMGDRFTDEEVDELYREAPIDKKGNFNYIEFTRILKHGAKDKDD

[13] = biological target: Importin subunit beta-1 (Homo sapiens) (UniProt Q14974); assay: Binding affinity to KPNB1 in human NCI-H358 cells at 1 uM by mass spectrometry based pull down assay; assay type: cell-based
[14] = biological target: Hippocalcin-like protein 1 (Homo sapiens) (UniProt P37235); assay: Binding affinity to HPCAL1 in human NCI-H358 cells at 1 uM by mass spectrometry based pull down assay; assay type: cell-based
[15] = biological target: V-type proton ATPase catalytic subunit A (Homo sapiens) (UniProt P38606); assay: Binding affinity to ATP6V1A in human NCI-H358 cells at 1 uM by mass spectrometry based pull down assay; assay type: cell-based
Chain of V-type proton ATPase catalytic subunit A (Homo sapiens) (P38606 whole entry): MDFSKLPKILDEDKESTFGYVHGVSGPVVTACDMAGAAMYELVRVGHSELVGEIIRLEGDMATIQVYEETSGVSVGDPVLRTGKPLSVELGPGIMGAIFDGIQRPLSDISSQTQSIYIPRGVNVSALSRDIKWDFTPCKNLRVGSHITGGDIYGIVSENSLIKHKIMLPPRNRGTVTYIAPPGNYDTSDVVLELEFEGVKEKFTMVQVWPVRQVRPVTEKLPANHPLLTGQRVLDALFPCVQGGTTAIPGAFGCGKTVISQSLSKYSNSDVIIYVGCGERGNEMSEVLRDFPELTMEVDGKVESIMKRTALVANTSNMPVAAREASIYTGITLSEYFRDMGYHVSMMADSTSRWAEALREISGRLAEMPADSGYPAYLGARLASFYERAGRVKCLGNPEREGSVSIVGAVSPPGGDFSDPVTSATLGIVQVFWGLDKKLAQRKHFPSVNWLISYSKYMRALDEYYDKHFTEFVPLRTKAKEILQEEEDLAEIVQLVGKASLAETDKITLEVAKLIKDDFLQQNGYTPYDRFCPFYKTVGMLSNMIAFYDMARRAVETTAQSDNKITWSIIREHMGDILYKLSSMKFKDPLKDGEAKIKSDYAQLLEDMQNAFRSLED

[16] = biological target: 14-3-3 protein eta (Homo sapiens) (UniProt Q04917); assay: Binding affinity to YWHAH in human NCI-H358 cells at 1 uM by mass spectrometry based pull down assay; assay type: cell-based
Chain of 14-3-3 protein eta (Homo sapiens) (Q04917 whole entry): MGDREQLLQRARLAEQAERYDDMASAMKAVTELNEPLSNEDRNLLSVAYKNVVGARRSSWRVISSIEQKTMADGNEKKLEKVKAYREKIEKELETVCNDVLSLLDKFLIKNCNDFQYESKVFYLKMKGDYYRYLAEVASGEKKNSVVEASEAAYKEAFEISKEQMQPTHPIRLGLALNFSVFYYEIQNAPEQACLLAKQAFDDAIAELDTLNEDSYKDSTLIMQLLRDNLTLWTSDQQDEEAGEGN

[17] = biological target: Plastin-2 (Homo sapiens) (UniProt P13796); assay: Binding affinity to LCP1 in human NCI-H358 cells at 1 uM by mass spectrometry based pull down assay; assay type: cell-based
Chain of Plastin-2 (Homo sapiens) (P13796 whole entry): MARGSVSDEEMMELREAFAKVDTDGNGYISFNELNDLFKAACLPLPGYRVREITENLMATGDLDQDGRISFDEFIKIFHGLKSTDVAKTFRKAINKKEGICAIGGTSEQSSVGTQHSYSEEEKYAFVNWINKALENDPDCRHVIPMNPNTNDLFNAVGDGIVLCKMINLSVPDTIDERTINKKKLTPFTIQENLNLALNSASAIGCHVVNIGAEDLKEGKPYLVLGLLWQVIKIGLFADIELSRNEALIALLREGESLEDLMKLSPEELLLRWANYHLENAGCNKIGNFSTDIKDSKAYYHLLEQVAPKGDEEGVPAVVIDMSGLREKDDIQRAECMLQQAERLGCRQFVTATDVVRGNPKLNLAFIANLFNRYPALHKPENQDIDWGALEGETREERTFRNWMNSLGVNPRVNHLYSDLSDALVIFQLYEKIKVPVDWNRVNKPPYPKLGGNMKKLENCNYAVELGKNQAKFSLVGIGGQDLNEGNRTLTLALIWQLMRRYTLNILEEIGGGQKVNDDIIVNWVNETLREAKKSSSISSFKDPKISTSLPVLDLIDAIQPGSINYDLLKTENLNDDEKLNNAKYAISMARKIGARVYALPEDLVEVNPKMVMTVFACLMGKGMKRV

[18] = biological target: Caprin-1 (Homo sapiens) (UniProt Q14444); assay: Binding affinity to CAPRIN1 in human NCI-H358 cells at 1 uM by mass spectrometry based pull down assay; assay type: cell-based
Chain of Caprin-1 (Homo sapiens) (Q14444 whole entry): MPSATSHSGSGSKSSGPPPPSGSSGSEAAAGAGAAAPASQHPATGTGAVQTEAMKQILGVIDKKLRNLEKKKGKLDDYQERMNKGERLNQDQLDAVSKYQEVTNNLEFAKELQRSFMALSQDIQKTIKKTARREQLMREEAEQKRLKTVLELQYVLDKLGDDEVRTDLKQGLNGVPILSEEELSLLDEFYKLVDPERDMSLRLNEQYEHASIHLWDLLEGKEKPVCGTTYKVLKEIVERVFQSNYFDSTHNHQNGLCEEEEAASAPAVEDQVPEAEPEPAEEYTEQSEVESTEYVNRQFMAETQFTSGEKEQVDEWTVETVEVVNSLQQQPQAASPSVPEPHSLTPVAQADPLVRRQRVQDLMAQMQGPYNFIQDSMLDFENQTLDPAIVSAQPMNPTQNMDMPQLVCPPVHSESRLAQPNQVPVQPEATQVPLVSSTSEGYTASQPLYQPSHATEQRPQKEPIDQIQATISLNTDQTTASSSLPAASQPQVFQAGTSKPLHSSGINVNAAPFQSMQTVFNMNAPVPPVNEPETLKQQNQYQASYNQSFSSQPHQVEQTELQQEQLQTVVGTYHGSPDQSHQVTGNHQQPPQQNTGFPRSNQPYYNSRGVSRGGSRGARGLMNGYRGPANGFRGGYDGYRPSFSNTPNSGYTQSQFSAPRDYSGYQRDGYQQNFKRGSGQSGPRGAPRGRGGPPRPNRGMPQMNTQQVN

[19] = biological target: T2, Mitogen-activated protein kinase kinase kinase 7 (Homo sapiens) (UniProt O43318); assay: Inhibition of TAK1 in RA patient-derived synovial fibroblasts assessed as inhibition of TNFalpha-induced cytokine secretion at 3 uM preincubated for 3 hrs followed by TNFalpha stimulation measured after 18 hrs by sandwich immunoassay
T2 sequence (whole entry): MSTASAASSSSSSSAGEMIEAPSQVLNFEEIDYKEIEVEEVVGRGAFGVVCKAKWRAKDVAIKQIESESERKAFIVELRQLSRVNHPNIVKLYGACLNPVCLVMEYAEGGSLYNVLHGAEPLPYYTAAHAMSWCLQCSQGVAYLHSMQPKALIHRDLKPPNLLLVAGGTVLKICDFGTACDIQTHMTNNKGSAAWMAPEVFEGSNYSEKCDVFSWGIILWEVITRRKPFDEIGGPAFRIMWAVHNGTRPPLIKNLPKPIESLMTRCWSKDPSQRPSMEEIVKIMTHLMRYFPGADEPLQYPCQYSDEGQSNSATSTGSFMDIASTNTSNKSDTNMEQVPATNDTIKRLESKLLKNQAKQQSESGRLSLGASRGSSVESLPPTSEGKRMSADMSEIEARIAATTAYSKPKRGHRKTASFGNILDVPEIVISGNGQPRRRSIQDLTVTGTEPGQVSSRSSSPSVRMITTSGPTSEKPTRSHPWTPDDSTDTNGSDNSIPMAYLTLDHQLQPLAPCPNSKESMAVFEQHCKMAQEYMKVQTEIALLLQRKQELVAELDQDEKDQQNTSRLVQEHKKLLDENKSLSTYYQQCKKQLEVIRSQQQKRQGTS
Method in brief: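 Primary RA synovial fibroblasts (donor RA2159) seeded 1000 cells/well and grown ~24 h at 37 °C, 5% CO2. Starved overnight in basal medium, then ~4 h in basal medium with 0.1% BSA. Two adjacent wells pooled per replicate, in biological duplicate. Supernatants diluted 1:3 and run on Luminex 27-plex/21-plex sandwich immunoassays for 48 analytes, with spiked-ligand and mock-supernatant background controls.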

Question: How did the Activity [1] turn out when COc1cc(O)c2c(c1)/C=C/C[C@H](O)[C@H](O)C(=O)/C=C\C[C@H](C)OC2=O was run?
Answer: 1.4%

Question: C=CC(=O)Nc1ccccc1Nc1nc(Nc2ccc(N3CCN(CCOCCOCCOCCNC(=O)CCCC[C@@H]4SC[C@@H]5NC(=O)N[C@@H]54)CC3)cc2)ncc1Cl was tested. Which Activity [2] did it give?
Answer: Active

Question: What about the Activity [3] of the same molecule?
Answer: Active

Question: What about the Activity [4] of the same molecule?
Answer: Active

Question: What about the Activity [5] of the same molecule?
Answer: Active

Question: What about the Activity [6] of the same molecule?
Answer: Active

Question: What about the Activity [7] of the same molecule?
Answer: Active

Question: And the Activity [8]?
Answer: Active

Question: And the Activity [9]?
Answer: Active

Question: What about the Activity [10] of the same molecule?
Answer: Active

Question: And the Activity [11]?
Answer: Active

Question: What about the Activity [12] of the same molecule?
Answer: Active

Question: What about the Activity [13] of the same molecule?
Answer: Active

Question: And the Activity [14]?
Answer: Active

Question: And the Activity [15]?
Answer: Active

Question: And the Activity [16]?
Answer: Active

Question: And the Activity [17]?
Answer: Active

Question: What about the Activity [18] of the same molecule?
Answer: Active

Question: C=CC(=O)Nc1ccccc1Oc1nc(Nc2cnn(CCOC)c2)ncc1Cl was tested. Which inhibition [19] did it give?
Answer: Active
